MC4R ag barr: human MC4R agonism via beta-arrestin. actives 0.98% (n = 360,000). U2OS MC4R beta-arrestin complementation, luminescence; percent of melanotan II response, DMSO zero. activation, % at 8.9 µM;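 active = activation above a per-plate cutoff, the mean activation of sample wells on that plate plus 3 SD, cut at about 8% in these data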
AI-2 QS mod: modulates the Vibrio harveyi AI-2 quorum sensing system | Vibrio harveyi JMH597 AI-2 luminescence/OD600 ratio, 9 h; stronger effect = lower value; strain lacks LuxN and CqsS sensors; 0 = neutral-control median | activity change, % at 7.5 µM | actives 0.4% (n = 300,000) | AID 2094; in the data active = activity change below about -75%, passing the limit was not always enough;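 note: luminescence divided by OD600 gain over 9 h not by final OD600 alone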
NTR1 agonist: agonists of human neurotensin receptor NTR1; activation, % at 20 µM; NTR1-U2OS beta-arrestin-GFP spot imaging, agonist mode; actives 0.17% (n = 330,000);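 active = activation at or above 40% of the spot to cytoplasm intensity ratio, with at least 20 cells analyzed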;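 note: 0% = DMSO without peptide and 100% = 100 nM NTR1 peptide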
MC4R antag cAMP: human MC4R antagonism in cAMP assay; P32245; MC4R-expressing cells, MTII-stimulated cAMP, LANCE TR-FRET; AID 540295; actives 0.48% (n = 360,000); inhibition, % at 6.5 µM;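 active = inhibition above its plate's cutoff, the mean of tested wells on that plate plus 3 SD, cut at about 29% in these data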;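 note: 0% = Melanotan II alone and 100% = Melanotan II plus saturating MCL0020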
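Assay system: U2OS cells stably expressing human melanocortin 4 receptor (MC4R) / Dosing: 6.5 µM / Timing: compound 30 min, challenge 1 h, detection 1 h / Measured by: Eu-cAMP/anti-cAMP TR-FRET, emission 671 nm / Replicates: singlicate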
MC4R barr conf: human MC4R beta-arrestin agonism confirmation; activation, % at 8.9 µM; actives 31% (n = 2,400); U2OS MC4R beta-arrestin recruitment, luminescence; scaled DMSO 0%, Melanotan II 100%; shares compounds with MC4R ag barr; AID 602192;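 active = mean activation across replicates above the hit cutoff set in the earlier primary screen, cut at about 8% in these data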
MOR-DOR barr ag: counter-screen for MC4R agonists: agonists of mu-delta opioid heterodimer. shares compounds with MC4R ag barr. U2OS PathHunter beta-arrestin, beta-gal luminescence; percent of deltorphin B response, DMSO zero. activation, % at 9.2 µM. actives 5.8% (n = 2,400). AID 602194;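 active = mean activation across replicates exceeds the hit threshold derived in the earlier primary screen, cut at about 18% in these data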;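 note: 100% = deltorphin B at 0.9 µM final and 0% = DMSO alone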
Target sequence (P35372 whole entry, looked up): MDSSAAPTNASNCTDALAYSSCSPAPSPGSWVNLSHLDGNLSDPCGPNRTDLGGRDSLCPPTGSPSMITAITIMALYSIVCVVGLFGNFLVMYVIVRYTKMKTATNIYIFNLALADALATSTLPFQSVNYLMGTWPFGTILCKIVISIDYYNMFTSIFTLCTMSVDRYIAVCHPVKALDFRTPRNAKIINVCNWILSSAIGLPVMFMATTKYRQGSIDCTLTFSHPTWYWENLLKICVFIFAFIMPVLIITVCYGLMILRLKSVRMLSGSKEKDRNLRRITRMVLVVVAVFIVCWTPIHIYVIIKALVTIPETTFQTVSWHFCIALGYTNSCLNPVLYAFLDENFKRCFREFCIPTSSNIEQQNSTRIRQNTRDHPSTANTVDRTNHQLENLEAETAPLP
Target sequence (P41143 whole entry, looked up): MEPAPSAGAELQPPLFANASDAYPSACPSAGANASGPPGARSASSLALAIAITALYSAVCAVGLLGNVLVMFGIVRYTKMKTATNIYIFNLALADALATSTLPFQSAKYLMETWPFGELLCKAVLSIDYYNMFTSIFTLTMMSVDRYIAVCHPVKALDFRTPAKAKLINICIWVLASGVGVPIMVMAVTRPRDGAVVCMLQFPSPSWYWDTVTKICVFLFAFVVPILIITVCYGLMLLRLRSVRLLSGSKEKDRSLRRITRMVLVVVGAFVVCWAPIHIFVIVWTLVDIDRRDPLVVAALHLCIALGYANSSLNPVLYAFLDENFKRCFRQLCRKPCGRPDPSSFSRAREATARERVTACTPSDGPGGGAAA
The depositor's hits bear a star; . = no result given. Shown are actives, neighbours in structure and some others; about 1.8% of the full set was active somewhere.

SMILES	MC4R ag barr	AI-2 QS mod	NTR1 agonist	MC4R antag cAMP	MC4R barr conf	MOR-DOR barr ag
CC1CC(C)CN(C(=O)Cn2nnc(-c3ccc(Br)cc3)n2)C1 (stereo not given)	2.2	-12.0	-0.5	0.8	.	.
Cc1ccc(S(=O)(=O)NCCNS(=O)(=O)c2ccccc2Br)cc1	-3.1	.	-0.3	-0.9	.	.
COc1cc2nc(SCC(N)=O)n(CCC3=CCCCC3)c(=O)c2cc1OC	12.1*	9.8	6.8	6.5	8.4*	5.9
CCOC(=O)c1sc(NC(=O)c2ccco2)nc1C	1.1	11.6	-1.0	5.7	.	.
CC(=O)NC(Cc1ccccc1)C(=O)Oc1ccc2ccccc2c1 (stereo not given)	1.1	.	.	0.6	.	.
CS(=O)(=O)c1cccc(C(=O)OCC(=O)NC(=O)Nc2ccccc2F)c1	0.4	.	3.9	5.4	.	.
Cc1occc1-c1nnc(SCC(=O)Nc2nc(C(C)(C)C)cs2)o1	11.9*	13.6	4.2	20.8	4.1	6.4
CC1CCCC(NC(=O)CN2CCN(S(=O)(=O)c3ccc(Br)s3)CC2)C1C (stereo not given)	-1.4	.	4.5	-2.0	.	.
CC1CCCN(C(=O)COC(=O)C2CCN(S(=O)(=O)c3ccc(Cl)c(C(F)(F)F)c3)CC2)C1 (stereo not given)	56.4*	22.9	-0.1	-4.3	2.2	2.3
O=C(COc1ccc(-n2cnnn2)cc1)Nc1cc(Cl)cc(Cl)c1	16.6*	.	-0.4	-0.2	4.9	7.6
CCOc1ccc(-c2nc3scc(-c4cccs4)c3c(=O)[nH]2)cc1	27.7*	16.5	5.2	-2.3	12.5*	1.8
Cc1ccc(-n2c(SCC(=O)N(C)C3CCS(=O)(=O)C3)nc3ccccc3c2=O)c(C)c1 (stereo not given)	-1.1	.	0.7	6.3	.	.
O=C(NCc1cccs1)c1csc([C@@H]2C[C@H](O)[C@@H](CO)O2)n1	-0.1	.	.	4.1	.	.
Cc1ccc(C2=NN(C(=O)c3cccs3)C(c3ccccc3O)C2)cc1 (stereo not given)	17.8*	18.4	5.4	9.7	30.2*	4.5
CCOc1ccc(NC(=O)CC(c2ccccc2)c2ccc(F)cc2)cc1 (stereo not given)	16.8*	23.2	-0.2	4.5	-0.2	5.5
O=C1OCC(c2ccc(Cl)s2)=C1c1ccccc1[N+](=O)[O-]	-0.6	0.9	-0.2	6.2	.	.
CCOc1ncccc1C(=O)OCC(=O)NC1CCCCCC1	-3.2	.	0.5	-4.0	.	.
NNC(=O)C1SCCN1S(=O)(=O)c1ccc(Cl)cc1 (stereo not given)	1.5	-3.2	-0.7	-2.9	.	.
Cc1cc(OCC(=O)C(C)(C)C)c2c(C)c(C)c(=O)oc2c1	14.8*	9.6	2.8	-5.3	1.2	6.0
CCCN(CCC)CCNC(=O)c1cc2c(-c3ccc(Cl)cc3)nn(C)c2s1	10.6*	0.1	13.1	-2.2	9.0*	9.3
CCn1cc(Cl)c(C(=O)N2N=C(c3ccc4ccccc4c3)CC2c2ccccc2O)n1 (stereo not given)	20.3*	12.8	21.6	17.1	4.3	9.7
COCCN1C(=O)N(c2cccc(C)c2)C(=O)C1CC(=O)Nc1ccc(OC)cc1 (stereo not given)	-1.1	5.8	0.9	4.7	.	.
Cc1[nH]n(-c2ccccc2)c(=O)c1C(C[N+](=O)[O-])c1ccc(Br)cc1 (stereo not given)	1.9	47.7	17.2	-5.2	.	.
CCOC(=O)C(=O)Cc1cccnn1	-0.3	.	.	-2.1	.	.
O=C(CCc1nc2ccccc2c(=O)[nH]1)NNC(=O)COc1cccc(F)c1	1.9	.	0.9	0.1	.	.
SMILES	MC4R ag barr	AI-2 QS mod	NTR1 agonist	MC4R antag cAMP	MC4R barr conf	MOR-DOR barr ag
COc1cc2c(cc1OC)C(C)N(C(=O)c1ccc(Cl)c(S(=O)(=O)N3CCCCC3)c1)CC2 (stereo not given)	-3.2	27.8	0.4	8.7	.	.
Cc1cccc(OCC(=O)Nc2ccc3c4c(cccc24)CC3)c1C	30.7*	33.4	-1.4	-0.7	2.5	4.0
O=C(c1ccncc1)N1N=C(c2ccc(Br)cc2)CC1c1ccccc1O (stereo not given)	-1.2	38.7	7.0	11.9	.	.
CC1CCN(S(=O)(=O)c2ccc(C(=O)OCc3ccc4c(c3)OCO4)cc2)CC1	11.8*	19.4	8.5	7.8	6.6	2.6
Cc1sc2ccccc2c1CNC[C@H]1O[C@@H](n2cnc(C(N)=O)n2)[C@H](O)[C@@H]1O	1.1	.	.	1.0	.	.
Cc1cccc2cc(COC(=O)c3ccccc3)c(=O)[nH]c12	5.9	15.9	3.5	5.3	.	.
CC(C)[C@H](NC(N)=O)C(=O)Nc1cccc(S(=O)(=O)NC2=NCCCCC2)c1	-1.2	.	1.2	1.8	.	.
Cc1cccc2cc(COC(=O)c3cccs3)c(=O)[nH]c12	22.6*	19.9	3.8	9.0	1.4	4.2
O=C(Nc1ccc(F)cc1)C1CCN(S(=O)(=O)c2ccc3[nH]c(=O)oc3c2)CC1	-2.4	27.9	-0.5	7.0	.	.
COc1ccc(-c2nsc(SCC(=O)Nc3ccc4c(c3)OCO4)n2)cc1	12.4*	30.5	8.0	11.5	2.6	5.7
Cc1c(C(=O)NC2CCCc3ccccc32)oc2ccc(S(=O)(=O)N3CCCC3)cc12 (stereo not given)	14.2*	19.8	5.1	17.0	4.0	3.6
O=C(OCC(=O)N(CCc1ccccc1)Cc1ccccc1)c1cccc(O)c1	-2.7	53.2	5.3	4.7	.	.
CC(C)N1CCN(CCCc2ccccc2)CC1CCO (stereo not given)	0.1	12.9	-0.7	1.6	.	.
O=C(N/N=C\c1ccccc1F)c1ccc(-c2ccccc2)cc1	16.1*	15.8	0.7	0.2	5.7	8.7
COc1cccc(C(=O)Nc2ccc(NC(=O)c3cc4ccccc4o3)c(OC)c2)c1	10.3*	33.0	0.5	-1.7	5.6	11.3
CCN1CCN(C(=O)CCCCCn2c(=O)[nH]c3cc(C(=O)OC)ccc3c2=O)CC1	-1.8	15.3	-1.4	-3.1	.	.
Cc1ccc2nc(-c3ccc(NC(=O)CSc4nc(N)cc(=O)[nH]4)cc3)sc2c1	13.4*	39.2	6.8	8.6	6.5	1.7
CSc1ccc(OC2(C)CCN(Cc3ccc4c(c3)OCCO4)C2)cc1 (stereo not given)	-1.8	.	.	-4.7	.	.
COc1cccc(Nc2c([N+](=O)[O-])cncc2[N+](=O)[O-])c1	1.7	2.9	1.0	2.3	.	.
Oc1ccc(C(=S)N2CCN(c3cccc(Cl)c3)CC2)cc1	9.8*	33.3	3.3	-6.0	5.7	10.1
CCOC(=O)Cc1csc(NC(=O)c2sc3nc4cc(C)ccc4cc3c2N)n1	38.9*	11.9	3.3	11.3	24.9*	2.5
Cc1cc2nc(NCCCO)n(CC(=O)c3cc(C(C)(C)C)c(O)c(C(C)(C)C)c3)c2cc1C	13.2*	.	26.0	6.7	5.7	11.1
C=CCn1c(=NC(=O)c2cc(Cl)sc2Cl)sc2cc(S(N)(=O)=O)ccc21	13.8*	17.1	0.6	13.8	3.9	2.0
CCc1noc(C)c1C(=O)N1CCN(S(=O)(=O)c2ccc(Br)cc2Cl)CC1	1.8	-1.9	0.6	5.5	.	.

Screening data: PubChem, several laboratories
